Experimental data reported in ChEMBL document CHEMBL1687834, “Identification and characterization of persistent intracellular human immunodeficiency virus type 1 integrase strand transfer inhibitor activity” (Antimicrob Agents Chemother, 2011).
pEC50: −log10 of the molar value. The source made the active and inactive calls. The rule behind the calls is not given here.

Key:
[1] = test system: Human immunodeficiency virus 1; test: Antiviral activity against single-round HIV1 NLX.Lux-R harboring inactivating mutations in env, vpr and carries firefly luciferase gene in place of nef infected in human HeLa-T4 cells assessed as luciferase activity after 48 hrs […]; format: functional, organism-based; conditions: Human immunodeficiency virus 1, HeLaT4, 48 h
How it was run: (§1)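 HeLa-T4 cells infected in duplicate for 2 h with 105 RT-cpm VSV-G-pseudotyped HIV-Luc (MOI ~0.01) with serial drug dilutions, washed and re-fed with the same drug. Luciferase normalized to total protein at 48 h, minus matched integrase-mutant N/N-Luc background. EC50/EC95 by GROWTH fit, ≥3 experiments; CC50 by WST-1 on HeLa-T4; SI = CC50/EC50.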

[2] = Cytotoxicity against human HeLaT4 cells by WST-1 assay; format: cell-based
How it was run: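 HeLa-T4 cells grown in DMEM with 10% FBS, 100 IU/ml penicillin and 100 μg/ml streptomycin; drug cytotoxicity measured by WST-1 read-out, with drugs tested up to 100 μM; 50% cytotoxic concentration (CC50) reported.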

[3] = Selectivity index, ratio of CC50 for human HeLa-T4 cells to EC50 for single-round HIV1 NLX.Lux-R harboring inactivating mutations in env, vpr and carries firefly luciferase gene in place of nef; format: toxicity, cell-based; conditions: read-out: Ratio CC50/EC50; how it was run: as §1
[4] = test system: Human immunodeficiency virus 1; test: Antiviral activity against single-round HIV1 NLX.Lux-R harboring inactivating mutations in env, vpr and carries firefly luciferase gene in place of nef infected in human HeLa-T4 cells assessed as inhibition of 2 mins magnetic nanopartials-medated infectivity after 48 hrs luciferase assay; format: functional, organism-based; conditions: for pEC50: Human immunodeficiency virus 1, HeLaT4
How it was run: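 HeLa-T4 cells infected with virus dialysed against HS buffer (pH 7.3, 24 h, 4°C), plus 1.5% FBS, preincubated 5 min with 0.5 mg/ml magnetite nanoparticles. Added at 1:13 (vol/vol) final, 2 min under ~1 T, washed three or four times. Incubated at 37°C; luciferase read at 48 h.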

[5] = test system: Human immunodeficiency virus 1; test: Antiviral activity against HIV1 NL4-3.Luc assessed as infectivity using human MDM pretreated for 24 hrs followed by exposed to virus after compound washout measured after 2 to 3 days by luciferase assay; format: functional, organism-based
[6] = test system: Human immunodeficiency virus 1; test: Antiviral activity against HIV1 NL4-3.Luc assessed as infectivity using human PBMC pretreated for 24 hrs followed by exposed to virus after compound washout measured after 2 to 3 days by luciferase assay; format: functional, organism-based
[7] = test system: Human immunodeficiency virus 1; test: Antiviral activity against single-round HIV1 NLX.Lux-R harboring inactivating mutations in env, vpr and carries firefly luciferase gene in place of nef infected in human HeLa-T4 cells assessed as time required to 50% inhibition of infection at 10 times EC95 by time-of-addition assay; format: functional
How it was run: (§2)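 Time-of-addition: drug at 10× or 100× EC95 added to HIV-Luc-infected HeLa-T4 cultures at set times after infection. Lysis at 48 h; luciferase as percent of no-drug cells. The time giving 50% inhibition versus the no-drug control was read from the curves.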

[8] = test system: Human immunodeficiency virus 1; test: Antiviral activity against single-round HIV1 NLX.Lux-R harboring inactivating mutations in env, vpr and carries firefly luciferase gene in place of nef infected in human HeLa-T4 cells assessed as time required to cause 50% loss in compound potency at 10 times EC95 by time-of-addition assay; format: functional; how it was run: as §2
[9] = test system: Human immunodeficiency virus 1; test: Antiviral activity against single-round HIV1 NLX.Lux-R harboring inactivating mutations in env, vpr and carries firefly luciferase gene in place of nef infected in human HeLa-T4 cells assessed as time required to 50% inhibition of infection at 100 times EC95 by time-of-addition assay; format: functional; how it was run: as §2
[10] = test system: Human immunodeficiency virus 1; test: (§3) Antiviral activity against single-round HIV1 NLX.Lux-R harboring inactivating mutations in env, vpr and carries firefly luciferase gene in place of nef assessed as level of infection using human HeLaT4 cells pretreated at 100 time EC95 for 24 hrs followed by exposed to virus after 12 hrs of 3 times compound washout relative to untreated control cells; format: functional, organism-based
How it was run: (§4)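 HeLa-T4 cells pretreated 24 h with 100× EC95 drug, washed three times, then infected with VSV-G-pseudotyped HIV-Luc at 0, 2, 4, 8 or 12 h after washing. Virus removed by three washes at 2 h; lysis at 48 h. Luciferase normalized to protein, percent of no-drug control, Student's t test. Washout EC50 from immediate infection; ratio to standard EC50; ≥3 experiments in duplicate.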

[11] = test system: Human immunodeficiency virus 1; test: (§5) Antiviral activity against single-round HIV1 NLX.Lux-R harboring inactivating mutations in env, vpr and carries firefly luciferase gene in place of nef assessed as level of infection using human HeLaT4 cells pretreated for 24 hrs followed by exposed to virus immediately after 3 times compound washout; format: functional, organism-based; conditions: Human immunodeficiency virus 1, HeLaT4; how it was run: as §4
[12] = test system: Human immunodeficiency virus 1; test: as §5, with “Ratio of EC50 for” for “Antiviral activity against”, “washout to standard EC50 for HIV1 NLX.Lux-R” for “washout”; format: functional; how it was run: as §4
[13] = test system: Human immunodeficiency virus 1; test: (§6) Antiviral activity against single-round HIV1 NLX.Lux-R harboring inactivating mutations in env, vpr and carries firefly luciferase gene in place of nef assessed as suppression of 2 mins magnetic nanopartials-medated residual infection in human HeLaT4 cells treated at 100 time EC95 for 1 measured after 11 hrs of 3 times compound washout and rewashed 48 hrs post infection by time-of-addition pulse assay relative to untreated control; format: functional
How it was run: (§7)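 Pulse time-of-addition: dialysed virus preincubated with magnetite nanoparticles, added to HeLa-T4 cells, 2 min under ~1 T magnetic field, then washed. At set times after infection, cells pulsed 1 h with 100× EC95 drug, washed three times and cultured drug-free. Lysis at 48 h postinfection; luciferase given as percent of no-drug control.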

[14] = test system: Human immunodeficiency virus 1; test: (§8) Antiviral activity against single-round HIV1 NLX.Lux-R harboring inactivating mutations in env, vpr and carries firefly luciferase gene in place of nef assessed as level of 2 mins magnetic nanopartials-medated infection in human HeLaT4 cells treated for 1 measured after of 3 times compound washout and rewashed 48 hrs post infection by time-of-addition pulse assay; format: functional; how it was run: as §7
[15] = test system: Human immunodeficiency virus 1; test: Antiviral activity against HIV1 NL4-3.Luc in human PBMC assessed as infectivity treated for 24 hrs by luciferase assay; format: functional, organism-based; conditions: Human immunodeficiency virus 1, 24 h
[16] = test system: Human immunodeficiency virus 1; test: Antiviral activity against HIV1 NL4-3.Luc in human MDM assessed as infectivity treated for 24 hrs by luciferase assay; format: functional, organism-based; conditions: Human immunodeficiency virus 1, 24 h
[17] = test system: Human immunodeficiency virus 1; test: Ratio of EC50 for HIV1 NL4-3.Luc assessed as infectivity using human PBMC pretreated for 24 hrs followed by exposed to virus after compound washout to standard EC50 for HIV1 NL4-3.Luc; format: functional
[18] = test system: Human immunodeficiency virus 1; test: Ratio of EC50 for HIV1 NL4-3.Luc assessed as infectivity using human MDM pretreated for 24 hrs followed by exposed to virus after compound washout to standard EC50 for HIV1 NL4-3.Luc; format: functional
[19] = Drug uptake in human HeLaT4 cells assessed as compound persist measured after 3 times washout at 100 time EC95 for HIV1 for 24 hrs; format: ADME, cell-based; conditions: helat4, 24 h; how it was run: as §4
[20] = test system: Human immunodeficiency virus 1; test: as §3, with “virus immediately” for “virus”, “after” for “after 12 hrs of”; format: functional; how it was run: as §4
[21] = test system: Human immunodeficiency virus 1; test: as §6, with “level” for “suppression”, “nanopartials-medated” for “nanopartials-medated residual”, “3” for “11”, “control at 4 hr time point” for “control”; format: functional; how it was run: as §7
[22] = test system: Human immunodeficiency virus 1; test: as §3, with “2 to 4” for “12”; format: functional; how it was run: as §4
[23] = test system: Human immunodeficiency virus 1; test: as §8, with “nanopartials-medated residual” for “nanopartials-medated”, “treated at 100 time EC95” for “treated”, “after 3 hrs” for “after”; format: functional; how it was run: as §7
[24] = test system: Human immunodeficiency virus 1; test: as §3, with “8” for “12”; format: functional, organism-based; how it was run: as §4

Row | SMILES | pEC50 [1] | EC95 [1] [nM] | CC50 [2] [nM] | selectivity ratio [3] | Activity [4] | pEC50 [4] | pEC50 [5] | pEC50 [6] | Time [7] [h] | Time [8] [h] | pEC50 [11] | Ratio EC50 [12] | pEC50 [15] | EC95 [15] [nM] | pEC50 [16] | EC95 [16] [nM] | Ratio EC50 [17] | Ratio EC50 [18] | Drug uptake [19] | Activity [20] | also measured
1 | O=C1Nc2ccc(Cl)cc2[C@@](C#CC2CC2)(C(F)(F)F)O1 [EFAVIRENZ] | 8.96 | 8 | 35000 | 31800 | Dose-dependent effect | 6.00 |  |  |  |  |  |  |  |  |  |  |  |  |  |  | 
2 | COc1cc2c(cc1Cc1cccc(Cl)c1F)c(=O)c(C(=O)O)cn2[C@H](CO)C(C)C [ELVITEGRAVIR] | 8.54 | 37 | 34000 | 11700 | Dose-dependent effect | 5.47 | 7.60 | 7.44 | 10.1 | 11.1 | 7.22 | 20.7 | 9.52 | 7.4 | 9.30 | 8.2 | 120 | 50 |  |  | Time [9]: 11.3 h; Activity [10]: Active; fold change (FC) [13]: 2; EC98.6 [14]: 75 nM
3 | Cc1ccnc2c1NC(=O)c1cccnc1N2C1CC1 [NEVIRAPINE] | 7.14 | 680 | > 100000 | > 1370 |  |  | < 4.00 | < 4.00 |  | 7.2 | < 4.00 | >1370 | 7.39 | 690 | 7.57 | 640 | >2439 | >3703 | Not Active | inactive | Activity [21]: 23%
4 | Cc1nnc(C(=O)NC(C)(C)c2nc(C(=O)NCc3ccc(F)cc3)c(O)c(=O)n2C)o1 [RALTEGRAVIR] | 7.11 | 810 | > 100000 | > 1300 |  |  | 5.31 | 5.48 | 10.5 | 10.2 | 5.34 | 547.6 | 8.62 | 48 | 8.37 | 80 | 1375 | 1140 |  | 19% | Time [9]: 12.7 h; Activity [22]: 50%; Activity [23]: 9%; fold change (FC) [13]: 2; EC91 ([14]; Human immunodeficiency virus 1, HeLaT4): 0.073 µM
5 | CC(C)OC(=O)OCOP(=O)(CO[C@H](C)Cn1cnc2c(N)ncnc21)OCOC(=O)OC(C)C.O=C(O)/C=C/C(=O)O [TENOFOVIR DISOPROXIL FUMARATE] | 8.54 | 37 | 34000 | 11700 |  |  | 7.47 | 7.26 |  |  | 6.92 | 4 | 7.34 | 720 | 7.55 | 520 | 1.2 | 1.2 | Active |  | Activity [10]: Active; EC99.6 [14]: 0.95 µM
6 | Cc1cn([C@H]2C[C@H](N=[N+]=[N-])[C@@H](CO)O2)c(=O)[nH]c1=O [ZIDOVUDINE] | 8.08 | 90 | > 100000 | > 11900 |  |  |  |  |  | 4.8 | 5.34 | 59.7 |  |  |  |  |  |  | Active | 18% | Activity [22]: 40%; Activity [24]: inactive
